Screening data as filed in PubChem.
PDI turbidity – inhibitors of human protein disulfide isomerase; PDI insulin aggregation turbidity, A650, 90 min; P07237; 350,000 compounds, 0.052% hits; inhibition, % at 10 µM; AID 588391;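 active = mean inhibition across replicates of 30% or more, whatever share of single replicates reach that level; inconclusive = mean inhibition below 30% while every single replicate reaches 30%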
rRNA inh HTS – inhibitors of bacterial rRNA selective over humanized ribosomes; 350,000 compounds, 1.6% hits; E. coli WT GFP vs humanized-ribosome RFP mutants, fluorescence, 24 h; hits give low values; DMSO median 0, no signal -100; AID 720706; GFP signal change (wild-type ribosome), % (concentration not given with the values);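 active = significant combined selectivity score with lowered wild-type GFP, culture density cut under 30%, mutant RFP and density less affected; inactive = any of these conditions unmet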
HIV Env fusion – inhibitors of HIV Env-mediated cell fusion; 360,000 compounds, 1.1% hits; HeLa-JRFL Env/CEM21 cell fusion, luciferase; inhibition, % at 12.3 µM; AID 651610;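 active = mean replicate inhibition score of at least 50 and every replicate individually at or above 50; inconclusive = only one of the two criteria met; inactive = mean below 50 and not all replicates reaching 50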;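 note: 0% = plate neutral controls and 100% = maraviroc near 300 nM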
ERp5 block – ERp5 (human) disulfide isomerase inhibition | Q15084 | ERp5 insulin aggregation, absorbance 650 nm, 90 min | inhibition, % at 9.99 µM | 350,000 compounds, 0.05% hits | AID 651711;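 active = mean replicate inhibition above about 25%, with every replicate also reaching it, limit read from the data, passing the limit was not always enough; inconclusive = only one of those two criteria met; inactive = neither criterion met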
Target sequence (Q15084 whole entry, looked up): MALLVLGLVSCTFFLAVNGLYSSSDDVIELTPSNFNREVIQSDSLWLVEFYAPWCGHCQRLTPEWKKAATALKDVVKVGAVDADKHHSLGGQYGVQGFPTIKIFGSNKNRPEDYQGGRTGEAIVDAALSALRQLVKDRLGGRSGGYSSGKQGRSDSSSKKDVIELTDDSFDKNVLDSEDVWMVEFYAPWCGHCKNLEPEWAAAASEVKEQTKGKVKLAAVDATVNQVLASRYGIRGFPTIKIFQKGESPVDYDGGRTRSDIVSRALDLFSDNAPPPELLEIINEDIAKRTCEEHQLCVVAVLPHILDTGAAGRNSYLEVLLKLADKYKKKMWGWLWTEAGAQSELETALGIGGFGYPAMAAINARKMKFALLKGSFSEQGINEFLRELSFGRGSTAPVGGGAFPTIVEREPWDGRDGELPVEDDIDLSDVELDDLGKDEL
PvdQ inh – blocks Pseudomonas aeruginosa PvdQ acylase activity. purified PvdQ acylase, fluorescence plate reader. inhibition, % at 10 µM. 340,000 compounds, 0.063% hits. AID 488965; in the data active = inhibition above about 30%, passing the limit was not always enough; inconclusive = no clear call, values can overlap the other calls;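 note: 0% = vehicle neutral wells and 100% = reference inhibitor wells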
FN deposition inh – fibronectin deposition inhibition. AH1F fibroblasts, Alexa488-fibronectin deposition fluorescence, overnight. inhibition, % at 12.6 µM. 350,000 compounds, 0.086% hits;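 active = mean inhibition across replicates of 30% or more, regardless of how many single replicates reach that level; inconclusive = mean under 30% yet at least half of replicates reach 30%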;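 note: positive control wells lacked labelled fibronectin entirely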
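Material: AH1F fibroblasts assembling fluorescent fibronectin matrix; amount: 10000 AH1F cells/well; medium: DMEM, 2% serum; reagent: Alexa488-fibronectin, 24 nM final in well; dosing: single compound dose, delivered by pin transfer; incubation: 1 h adhesion, overnight exposure; detection: fluorescence after three HBSS washes, excitation 485 nm, emission 525 nm; measure: fibronectin deposition inhibition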
Active calls of the source: *; u = inconclusive; x = not tested or not shown; [ ] = another dose, or the depositor's remark. In the library only some 2.2% were active in any assay of this set; here they are far more common.

SMILES	PDI turbidity	rRNA inh HTS	HIV Env fusion	ERp5 block	PvdQ inh	FN deposition inh
CN(Cc1ccc(F)cc1)C(=O)c1cc(COc2ccc(-n3cncn3)cc2)on1	-7	-14	62*	2	-13	x
CS(=O)(=O)c1ccc(C(=O)OCC(=O)N2CCOCC2)cc1[N+](=O)[O-]	5	3	40	3	x	-13
CCN(CC)c1ccc(/C=N/NC(=O)c2ccoc2C)c(O)c1	-7	-34*	-176	0	6	7
CCCC(=O)Nc1ccc2c(c1)C(=O)N(C)[C@@H]1CC[C@H](CC(=O)Nc3ccccc3)O[C@H]1CO2	x	2	8[16.7 µM]	1	x	-10
CCN(C[C@H]1N[C@@](C)(C(=O)OC)[C@H]2C(=O)N(Cc3ccccc3)C(=O)[C@@H]12)S(=O)(=O)c1ccc(C)cc1	2	-21*	69*	0	-3	-1
O=C(Nc1nc(-c2cc3ccccc3o2)cs1)c1ccc(S(=O)(=O)N2CCCC2)cc1	-5	13	57*	5	12	-2
C[C@H]1CN([C@@H](C)CO)C(=O)c2cc(NC(=O)Nc3ccccc3)ccc2O[C@H]1CN(C)Cc1ccc(Cl)c(Cl)c1	x	0	34[16.7 µM]	x	x	x
CCOC(=O)c1ccc(NC2=CC(=O)CC(c3ccco3)C2)cc1 (stereo unspecified)	3	-22*	-24	0	9	7
Cc1ccc(S(=O)(=O)N[C@@H]2C=C[C@@H](CC(=O)N3CCC(Cc4ccccc4)CC3)O[C@@H]2CO)cc1	x	2	56*[16.7 µM]	5	x	x
Cc1ccc(-c2ccc(/C=C3/NC(=O)NC3=O)o2)cc1[N+](=O)[O-]	-7	33	-125	2	9	4
CC(C)NC(=O)Nc1ccc2c(c1)C(=O)N([C@@H](C)CO)C[C@H](C)[C@H](CN(C)Cc1ccc3c(c1)OCO3)OCCCC[C@H](C)O2	x	3	-24[16.7 µM]	x	x	-10
C[C@@H]1CN([C@H](C)CO)C(=O)c2cc(C#Cc3ccncc3)cnc2O[C@@H]1CN(C)S(=O)(=O)c1ccccc1F	x	3	60*[16.7 µM]	x	x	x
N#CCSc1nnc(-c2sc3ccccc3c2Cl)o1	-8	x	79*	x	1	x
C[C@H]1CN([C@@H](C)CO)C(=O)Cc2cc(NC(=O)CCCCCC(=O)Nc3ccccc3N)ccc2O[C@@H]1CN(C)Cc1ccc(Oc2ccccc2)cc1	x	-3	21[16.7 µM]	-2	x	x
Cc1ccc(S(=O)(=O)N/N=C\c2cn(CC(N)=O)c3ccccc23)cc1C	-3	-23*	5	17	-6	-1
Cn1nc(C(F)(F)F)c(-c2cccc(C(F)(F)F)c2)c1NC(=O)CSCC(=O)O	-2	9	-7	2	3	-2
COc1ccc(/C=N/NC(=O)c2cc(-c3ccc4c(c3)OCO4)n[nH]2)cc1OC	-5	-20*	-103	-7	-6	x
O=C(Nc1ccccn1)c1ccc(CN(c2ccccc2)S(=O)(=O)c2ccccc2)cc1	0	10	-21	4	6	20
COc1ccc(-c2cn(-c3ccccc3)c(=S)[nH]2)cc1OC	3	12	62*	1	18	4
COC(=O)c1c(-c2ccc(SC)cc2)sc2ccc(OC)cc12	0	-12	-153	5	-9	7
C[C@@H]1CN([C@H](C)CO)S(=O)(=O)c2ccc(C3=CCCCC3)cc2O[C@@H]1CN(C)Cc1ccncc1	x	-40	26[16.7 µM]	-12	x	x
Cc1ccc(NC(=O)c2ccc(OCC3CCCO3)cc2)cc1Cl (stereo unspecified)	6	-2	70*	-5	x	2
Cc1cc(C(c2ccc(O)cc2)c2cc(C)c(O)cc2C)c(C)cc1O	3	-37*	2	1	-9	-1
COc1cccc(OC)c1OCCCCc1c(C)n[nH]c1C	0	-24*	-1	3	2	-11
COc1ccc(NC(=O)CN(C)S(=O)(=O)c2cccs2)cc1	2	x	x	x	-2	x
SMILES	PDI turbidity	rRNA inh HTS	HIV Env fusion	ERp5 block	PvdQ inh	FN deposition inh
O=C(N/N=C/c1ccc(Cl)cc1Cl)c1ccncc1	1	21	10	-3	-4	-3
O=C(Nc1ccc2c(c1)[C@@H]1C[C@H](CC(=O)N3CCOCC3)O[C@H](CO)[C@@H]1O2)C1CCC1	x	3	30[16.7 µM]	x	x	6
COC(=O)C1=C(C)NC(C)=C(C(=O)OC)C1/C=C/c1ccccc1	-1	-32*	x	-3	-13	x
COCCCN(C(=S)NC(=O)C12CC3CC(CC(C3)C1)C2)c1c(N)n(Cc2ccccc2)c(=O)[nH]c1=O	13	-6	84*	-1	-10	-8
O=C(CCCN1C(=O)/C(=C\c2ccccc2)SC1=S)Nc1ccc(O)cc1C(=O)O	-1	-21*	-16	8	-10	5
COCC(=O)N1CC2(C1)[C@@H](c1ccccc1)[C@H](CO)N2C(=O)c1cccnc1	x	3	x	8	x	x
Cc1ccc(S(=O)(=O)N(C)C[C@H]2Oc3ccc(NC(=O)Nc4cccc5ccccc45)cc3C(=O)N([C@H](C)CO)C[C@H]2C)cc1	x	2	-1[16.7 µM]	x	x	x
Cc1ccccc1/C=N/Nc1nc2ccccc2[nH]1	-3	-52	-20	0	8	-6
C[C@H]1CN([C@@H](C)CO)C(=O)Cc2cc(NS(=O)(=O)c3cccs3)ccc2O[C@H]1CN(C)C	x	1	x	6	x	x
Cc1cc(NC(=O)c2cc([N+](=O)[O-])cc([N+](=O)[O-])c2C)no1	7	26	13	-8	88*	2
CC(C)C#Cc1ccc([C@H]2[C@@H](CO)N3CCCCN(S(=O)(=O)Cc4ccccc4)C[C@H]23)cc1	x	-41	x	4	x	x
CCCCC1(Cc2ccc([N+](=O)[O-])cc2)C(=O)N(c2ccccc2)N(c2ccccc2)C1=O	-7	x	133*	x	-4	-11
CC(C)NC(=O)Nc1ccc2c(c1)C(=O)N(C)C[C@@H](C)[C@@H](CN(C)C)O2	x	3	x	x	x	-8
CCOc1cccc(/C=N/NC(=O)c2cc(C3CC3)[nH]n2)c1O	-2	-17*	23	-6	-13	13
C[C@@H]1CCCCO[C@H](CN(C)Cc2ccccc2)[C@H](C)CN([C@H](C)CO)C(=O)c2cc(NC(=O)NC3CCCCC3)ccc2O1	x	-8	2[16.7 µM]	-6	x	x
